The text below walks through data of ChEMBL document CHEMBL1781935, “Amberlite-IRA-402 (OH) ion exchange resin mediated synthesis of indolizines, pyrrolo [1,2-a] quinolines and isoquinolines: antibacterial and antifungal evaluation of the products” (2011).

In test [1] the test system is Cryptococcus neoformans. In words: Antifungal activity against […] after 96 hrs. Type of test: functional. In a few lines: (§1)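 Clinical isolates grown on Sabouraud dextrose agar at 28 °C. MIC was set by broth dilution in Sabouraud dextrose broth (0.1 ml of 2 × 10^5 spores/ml, 1–1500 µg/ml) or by agar dilution (2 × 10^5 spores/spot), with an antibiotic control, at 28 °C for 96 h. The lowest concentration with no visible growth was taken.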

In test [2] the test system is Candida albicans. The test is described as follows: Antifungal activity against Candida albicans after 96 hrs. Type of test: functional. The method, boiled down:
as §1

The test system of test [3] is Aspergillus niger. In words: Antifungal activity against Aspergillus niger after 96 hrs. Type of test: functional. The method, boiled down: as §1
In test [4] the test system is Candida tropicalis. In words: Antifungal activity against Candida tropicalis after 96 hrs. The class given is functional. The method, boiled down: as §1
Test [5] concerns Bacillus subtilis. In words: Antibacterial activity against Bacillus subtilis UC564. The class given is functional. In a few lines: (§2)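 MIC by broth and agar dilution. Broth: 0.1 ml suspension (2 × 10^6 cfu/ml) in Mueller-Hinton broth with test drug at 1–1000 µg/ml, 37 °C overnight. Agar: serial drug dilutions in Mueller-Hinton agar, spot-inoculated with 2 × 10^6 cfu/spot, 37 °C for 24 h. MIC was the lowest concentration with no visible growth. Antibiotic controls were included.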

The subject of test [6] is Salmonella typhimurium. In words: Antibacterial activity against Salmonella Typhimurium isolate 11. The class given is functional, Salmonella enterica subsp. enterica serovar Typhimurium. To be noted: Salmonella enterica. In a few lines:
as §2

In test [7] the test system is Staphylococcus aureus. In words: Antibacterial activity against Staphylococcus aureus ATCC 25923 at 1 to 1000 ug/ml after overnight incubation by disc diffusion method. Type of test: functional. In a few lines: (§3)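 Disc diffusion on Mueller-Hinton agar. Plates seeded with 0.1 ml bacterial suspension (2 × 10^6 cfu/ml). Sterile 6 mm paper discs were impregnated with compound solutions at 1–1000 µg/ml and incubated at 37 °C overnight. Read-out was the diameter of the clear inhibition zone. Stocks were 1 mg/ml in 4% Tween 80 or 4% propylene glycol.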

Test [8] concerns Salmonella typhimurium. In words: Antibacterial activity against Salmonella Typhimurium isolate 11 at 1 to 1000 ug/ml after overnight incubation by disc diffusion method. The class given is functional, organism-based. To be noted: Salmonella enterica subsp. enterica serovar Typhimurium. In a few lines: as §3
The test system of test [9] is Vibrio parahaemolyticus. The test is described as follows: Antibacterial activity against Vibrio parahaemolyticus isolate 72016. Type of test: functional. In a few lines: as §2
For test [10], the system named is Shigella dysenteriae. In words: Antibacterial activity against Shigella dysenteriae isolate 3. The class given is functional.
The test system of test [11] is Escherichia coli. In words: Antibacterial activity against Escherichia coli ATCC 25938. Type of test: functional. In a few lines:
as §2

Test [12] has as its system Klebsiella pneumoniae. In words: Antibacterial activity against Klebsiella pneumoniae isolate J/1/4. Type of test: functional. In a few lines:
as §2

Test [13] deals with Enterococcus faecalis. In words: Antibacterial activity against Enterococcus faecalis isolate 29212 at 1 to 1000 ug/ml after overnight incubation by disc diffusion method. The class given is functional. The method, boiled down: as §3
A general note: A growth-free zone around the sample is the usual read-out of agar diffusion tests.

Test [14] has as its system Shigella flexneri. The test is described as follows: Antibacterial activity against Shigella flexneri DN13. Type of test: functional. In a few lines: as §2
For test [15], the system named is Enterococcus faecalis. The test is described as follows: Antibacterial activity against Streptococcus faecalis isolate 29212. Type of test: functional. In a few lines:
as §2

For test [16], the system named is Vibrio cholerae. The test is described as follows: Antibacterial activity against Vibrio cholerae isolate 720 at 1 to 1000 ug/ml after overnight incubation by disc diffusion method. Type of test: functional.
Test [17] relates to Shigella dysenteriae. In words: Antibacterial activity against Shigella dysenteriae isolate 3 at 1 to 1000 ug/ml after overnight incubation by disc diffusion method. Type of test: functional.
The test system of test [18] is Staphylococcus aureus. The test is described as follows: Antibacterial activity against Staphylococcus aureus ATCC 25923. The class given is functional. The method, boiled down:
as §2

The test system of test [19] is Vibrio cholerae. In words: Antibacterial activity against Vibrio cholerae isolate 7201 at 1 to 1000 ug/ml after overnight incubation by disc diffusion method. The class given is functional.
The test system of test [20] is Pseudomonas aeruginosa. The test is described as follows: Antibacterial activity against Pseudomonas aeruginosa ATCC 27853 at 1 to 1000 ug/ml after overnight incubation by disc diffusion method. The class given is functional. In a few lines:
as §3

Test [21] deals with Shigella flexneri. In words: Antibacterial activity against Shigella flexneri DN13 at 1 to 1000 ug/ml after overnight incubation by disc diffusion method. Type of test: functional. The method, boiled down: as §3
Test [22] has as its system Bacillus subtilis. In words: Antibacterial activity against Bacillus subtilis UC564 at 1 to 1000 ug/ml after overnight incubation by disc diffusion method. The class given is functional. The method, boiled down:
as §3

The subject of test [23] is Aspergillus niger. In words: Antifungal activity against Aspergillus niger at 1 to 1500 ug/ml after 96 hrs by disc diffusion method. The class given is functional. The method, boiled down:
(§4)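 Disc diffusion on Sabouraud dextrose agar. Plates seeded with 0.1 ml fungal spore suspension (2 × 10^5 spores/ml). Sterile 6 mm discs were impregnated with compound solutions at 1–1500 µg/ml and incubated at 28 °C for 96 h. Read-out was the clear inhibition zone. Strains were clinical isolates.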

Test [24] concerns Salmonella typhi. In words: Antibacterial activity against Salmonella typhi DIRW at 1 to 1000 ug/ml after overnight incubation by disc diffusion method. The class given is functional. To be noted: Salmonella enterica subsp. enterica serovar Typhi.
For test [25], the system named is Vibrio parahaemolyticus. The test is described as follows: Antibacterial activity against Vibrio parahaemolyticus isolate 72016 at 1 to 1000 ug/ml after overnight incubation by disc diffusion method. The class given is functional. The method, boiled down:
as §3

In test [26] the test system is Candida tropicalis. The test is described as follows: Antifungal activity against Candida tropicalis at 1 to 1500 ug/ml after 96 hrs by disc diffusion method. The class given is functional. The method, boiled down:
as §4

The subject of test [27] is Escherichia coli. In words: Antibacterial activity against Escherichia coli ATCC 25938 at 1 to 1000 ug/ml after overnight incubation by disc diffusion method. The class given is functional. The method, boiled down:
as §3

Test [28] relates to Micrococcus luteus. In words: Antibacterial activity against Micrococcus luteus AGD1. The class given is functional. In a few lines:
as §2

In test [29] the test system is Klebsiella pneumoniae. The test is described as follows: Antibacterial activity against Klebsiella pneumoniae isolate J/1/4 at 1 to 1000 ug/ml after overnight incubation by disc diffusion method. The class given is functional. In a few lines:
as §3

The subject of test [30] is Micrococcus luteus. In words: Antibacterial activity against Micrococcus luteus AGD1 at 1 to 1000 ug/ml after overnight incubation by disc diffusion method. The class given is functional. The method, boiled down:
as §3

For test [31], the system named is Candida albicans. In words: Antifungal activity against Candida albicans at 1 to 1500 ug/ml after 96 hrs by disc diffusion method. The class given is functional. The method, boiled down:
as §4

For test [32], the system named is Vibrio cholerae. In words: Antibacterial activity against Vibrio cholerae isolate 7201. The class given is functional.
For test [33], the system named is Aspergillus niger. In words: Antifungal activity against Aspergillus niger after 96 hrs by dry weight calculation. The class given is functional, organism-based. In a few lines:
(§5)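 Fungicidal testing with double-fold drug dilutions in Sabouraud dextrose broth. Tubes inoculated with 1 ml spore suspension (2 × 10^5 spores/ml) and shaken at 200 rpm at 28 °C for 96 h. Drug was added at mid-logarithmic growth. Growth was measured as sample dry weight after drying at 60 °C.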

In test [34] the test system is Salmonella typhi. In words: Antibacterial activity against Salmonella typhi DIRW. To be noted: Salmonella enterica. Type of test: functional, Salmonella enterica subsp. enterica serovar Typhi.
Test [35] relates to Pseudomonas aeruginosa. In words: Antibacterial activity against Pseudomonas aeruginosa ATCC 27853. Type of test: functional. The method, boiled down: as §2
For test [36], the system named is Cryptococcus neoformans. The test is described as follows: Antifungal activity against […] at 1 to 1500 ug/ml after 96 hrs by disc diffusion method. The class given is functional, organism-based. The method, boiled down: as §4
Test [37] concerns Candida albicans. In words: Antifungal activity against Candida albicans after 96 hrs by dry weight calculation. The class given is functional, organism-based. The method, boiled down:
as §5

≈ marks a conversion by molar mass, not a printed value. Calls of active or inactive are those of the source. The calls are words filed in the database; no cut-off is given here. Where only a bound is given, the exact number is not on record here.

Consider `OC(Cn1cncn1)(Cn1cncn1)c1ccc(F)cc1F` [FLUCONAZOLE], for which the MIC with Cryptococcus neoformans [1] was 8 µg/mL (≈ 26.1 µM); in the test on Candida albicans [2], 4 µg/mL (≈ 13.1 µM); against Aspergillus niger [3], 10 µg/mL (≈ 32.7 µM); with Candida tropicalis [4] it was 8 µg/mL (≈ 26.1 µM).
With `O=C(c1ccccc1)c1c(-c2ccccc2)cc2c3ccccc3ccn12`, the MIC in the test with Bacillus subtilis [5] was 32 µg/mL (≈ 92.1 µM); in the test on Salmonella typhimurium [6], above 500 µg/mL; with Vibrio parahaemolyticus [9], 500 µg/mL (≈ 1440 µM); against Shigella dysenteriae [10], 128 µg/mL (≈ 368 µM); against Escherichia coli [11] it was 32 µg/mL (≈ 92.1 µM); with Klebsiella pneumoniae [12], 64 µg/mL (≈ 184 µM). Moreover, the MIC is 500 µg/mL (≈ 1440 µM) against Shigella flexneri [14]; 500 µg/mL (≈ 1440 µM) against Enterococcus faecalis [15]; 128 µg/mL (≈ 368 µM) against Staphylococcus aureus [18]; 500 µg/mL (≈ 1440 µM) in the test with Candida albicans [2]; 500 µg/mL (≈ 1440 µM) against Aspergillus niger [3]; 500 µg/mL (≈ 1440 µM) in the test with Micrococcus luteus [28]. Besides, the MIC with Vibrio cholerae [32] is 64 µg/mL (≈ 184 µM); with Salmonella typhi [34], above 500 µg/mL; against Pseudomonas aeruginosa [35], 128 µg/mL (≈ 368 µM); against Candida tropicalis [4] it was 1000 µg/mL (≈ 2880 µM). Moreover, the “diameter of the inhibition zone (DIZ)” value came out at 8.5 mm in the test with Staphylococcus aureus [7]; 9 mm in the test on Vibrio cholerae [16]; 8 mm with Shigella dysenteriae [17]; 9 mm with Vibrio cholerae [19]; 8.1 mm in the test on Pseudomonas aeruginosa [20]; 10.2 mm with Bacillus subtilis [22]. In addition, the “diameter of the inhibition zone (DIZ)” value in the test on Aspergillus niger [23] came out at 12 mm; with Candida tropicalis [26], 10 mm; in the test with Escherichia coli [27] it was 10 mm; with Klebsiella pneumoniae [29], 10.5 mm; in the test with Candida albicans [31], 30 mm. Besides, the “diameter of the inhibition zone (DIZ)” value in the test on Salmonella typhimurium [8], in the test with Enterococcus faecalis [13], in the test with Shigella flexneri [21], in the test with Salmonella typhi [24], in the test on Vibrio parahaemolyticus [25] and in the test with Micrococcus luteus [30] was “inactive” throughout. The “diameter of the inhibition zone (DIZ)” value in the test on Cryptococcus neoformans [36] is “inactive”. In addition, the Activity result in the test with Aspergillus niger [33] and in the test on Candida albicans [37] was “Dose-dependent effect” throughout.

The MIC is the lowest concentration found to suppress growth. Low readings indicate inhibition by little substance, high ones a need for much substance.
